Activity and inhibition data for one compound are collected here from ChEMBL document CHEMBL3393011, “Magnolol Inhibits RANKL-induced osteoclast differentiation of raw 264.7 macrophages through heme oxygenase-1-dependent inhibition of NFATc1 expression” (J Nat Prod, 2015).

The subject of data set [1] is RAW264.7. Briefly: Cytotoxicity against mouse RAW264.7 cells assessed as cell viability at 5 to 20 uM after 24 hrs by MTT assay. Type of data set: cell-based. Conditions: raw264.7, 24 h. In a few lines: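 Cells grown in DMEM with 10% heat-inactivated FBS. Exposure to compound or 0.1% DMSO vehicle for 24 h. MTT added 1 h at 37 °C, formazan dissolved in DMSO and read at 570 nm.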

Data set [2] concerns RAW264.7. Kind of data set: Antiosteoclast activity in mouse RAW264.7 cells assessed as reduction of RANKL-induced osteoclasts differentiation by measuring TRAP positive multinucleated cells after 5 days. Type of data set: functional, cell-based. In a few lines: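 Cells seeded 24 h, then 5 days in α-MEM with 10% FBS, RANKL 50 ng/mL and test compound. Cells fixed in 10% formalin 10 min and TRAP-stained. Multinucleated TRAP+ cells with three or more nuclei counted by light microscopy; mean ± SD, n = 5.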

Data set [3] deals with RAW264.7. Kind of data set: Inhibition of RANKL-stimulated JNK phosphorylation in mouse RAW264.7 cells at 20 uM by Western blotting analysis. In kind it is cell-based. A digest of the protocol:
(§1)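 Compound added 2 h before RANKL, followed by 15 min further incubation. Total cell lysates blotted on 12% SDS-PAGE for total and phosphorylated MAPKs, with milk block, primary overnight at 4 °C, HRP secondary, chemiluminescence and densitometry. At least three independent experiments.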
(In western blotting, separated proteins are transferred to a membrane and probed.)

The subject of data set [4] is RAW264.7. Kind of data set: Inhibition of RANKL-stimulated ERK phosphorylation in mouse RAW264.7 cells at 20 uM by Western blotting analysis. Type of data set: cell-based. A digest of the protocol: as §1
Data set [5] has as its target MAP kinase p38 (Mus musculus) (UniProt P47811+O08911+Q9WUI1+Q9Z1B7). Briefly: Inhibition of RANKL-stimulated p38 MAPK phosphorylation in mouse RAW264.7 cells at 20 uM by Western blotting analysis. In kind it is cell-based. In a few lines: as §1
The test system of data set [6] is RAW264.7. Kind of data set: Induction of nuclear accumulation of Nrf2 in RANKL-induced mouse RAW264.7 cells up to 20 uM after 3 hrs by Western blot analysis. In kind it is functional, cell-based. A digest of the protocol: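 Nuclear protein extracted with hypotonic then hypertonic (420 mM NaCl) buffers after 3 h RANKL 50 ng/mL with compound. Samples run on 12% SDS-PAGE and immunoblotted; at least three independent experiments.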

Data set [7] concerns RAW264.7. Kind of data set: Antiosteoclast activity in mouse RAW264.7 cells assessed as reduction of RANKL-induced osteoclasts differentiation by measuring TRAP positive multinucleated cells after 5 days in presence of tin protoporphyrin 9 (SnPP). Type of data set: functional, cell-based. In a few lines:
(§2)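 RANKL 50 ng/mL for 5 days in α-MEM with 10% FBS after 24 h seeding; SnPP 10 μM with test compound. TRAP+ multinucleated cells (≥3 nuclei) counted after formalin fixation and staining. TRAP activity: fixed cells in 50 mM citrate pH 4.6, 10 mM tartrate, 5 mM pNPP for 1 h, stopped with 0.1 N NaOH, A410, as % of RANKL-alone.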

In data set [8] the test system is RAW264.7. Briefly: Antiosteoclast activity in mouse RAW264.7 cells assessed as reduction of RANKL-induced osteoclasts differentiation by measuring TRAP activity after 5 days in presence of tin protoporphyrin 9 (SnPP). Type of data set: functional, cell-based. A digest of the protocol: as §2
In data set [9] the test system is RAW264.7. Briefly: Inhibition of NFATc1 expression in RANKL-induced mouse RAW264.7 cells at 20 uM after 24 hrs by immunofluorescence staining. Type of data set: functional, cell-based. In a few lines: (§3)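 Compound 20 μM, alone or with SnPP 10 μM, plus RANKL 50 ng/mL for 24 h. Nuclear NFATc1 by western blot of nuclear extracts, and by immunofluorescence: methanol-fixed cells, 4% BSA block, anti-NFATc1 1:100 overnight at 4 °C, FITC secondary, DAPI counterstain. n = 5.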

The subject of data set [10] is RAW264.7. Briefly: Inhibition of NFATc1 expression in RANKL-induced mouse RAW264.7 cells at 20 uM after 24 hrs by immunofluorescence staining in presence of tin protoporphyrin 9 (SnPP). Type of data set: functional, cell-based. A digest of the protocol:
as §3

For data set [11], the system named is RAW264.7. Kind of data set: Inhibition of MMP9 activity in RANKL-induced mouse RAW264.7 cells at 20 uM after 5 days by gelatin zymography.
The subject of data set [12] is RAW264.7. Briefly: Induction of HO-1 protein expression in RANKL-induced mouse RAW264.7 cells up to 20 uM after 48 hrs by Western blot analysis.
Data set [13] concerns RAW264.7. Kind of data set: Inhibition of RANKL-induced H2O2 production in mouse RAW264.7 cells pretreated for 2 hrs before RANKL stimulation for 10 mins.
Data set [14] has as its system RAW264.7. Briefly: Inhibition of RANKL-induced superoxide anion production in mouse RAW264.7 cells pretreated for 2 hrs before RANKL stimulation for 10 mins.
Data set [15] has as its system RAW264.7. Kind of data set: Inhibition of MMP9 activity in RANKL-induced mouse RAW264.7 cells at 20 uM after 5 days by gelatin zymography in presence of tin protoporphyrin 9 (SnPP).

Calls of active or inactive are those of the source. The calls are words filed in the database; no cut-off is given here.

`C=CCc1ccc(O)c(-c2cc(CC=C)ccc2O)c1` [MAGNOLOL]: the Activity entry in the data set on RAW264.7 [1] is “Non-toxic”; with RAW264.7 [2], “Dose-dependent effect”. The inhibition result (with RAW264.7 [3]; in the data set on RAW264.7 [4]; in data set [5]; with RAW264.7 [9]; with RAW264.7 [11]) was “Active” in each case. The outcome in the data set on RAW264.7 [6] and in the data set on RAW264.7 [12] was Active. The outcome in the data set with RAW264.7 [7] and in the data set on RAW264.7 [8] was inactive. For the same compound, the inhibition result with RAW264.7 [10] and with RAW264.7 [15] was “inactive” throughout. The inhibition result with RAW264.7 [13] and in the data set on RAW264.7 [14] was “Dose-dependent effect” in each case.
